# CXCR6 block: CXCR6 receptor inhibitors, primary screen, cell-based, beta-arrestin, luminescence, CHO-K1 PathHunter, 1536-well; inhibition, % at 20 µM; 0.36% of 360,000 active; in the data active means inhibition above about 34%, passing the limit was not always enough;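 further: antagonist mode with CXCL16 agonist at 10 nM final; 0% = 10 nM CXCL16 with DMSO and 100% = unstimulated wells without agonist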
# CCR6 antag: CCR6 receptor antagonists, primary screen, cell-based, CHO-K1, luminescence, beta-arrestin, uHTS; C-C chemokine receptor type 6 (Homo sapiens), P51684; CHO-K1 CCR6 PathHunter beta-arrestin, CCL20-stimulated; inhibition, % at 20 µM; 0.49% of 340,000 active; AID 493098, 2011;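 active means compounds whose inhibition of the agonist-driven luminescence signal at 20 µM reaches about 50%, limit read from the data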;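 further: cells stimulated with CCL20 at 14 nM final; plate controls were DMSO with CCL20 for no effect and DMSO without agonist for full effect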
# APJ agonist: agonists of human apelin receptor APJ, primary screen, CHO-K1 cells, PathHunter beta-arrestin, luminescence; activation, % at 20 µM; 0% DMSO wells, 100% apelin; AID 2520, 2010; 0.11% of 330,000 active;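 active means activation more than six SD over the plate average, tested at 20 µM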;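 further: 0% = DMSO alone and 100% = apelin-13 at 10 nM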
#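 Test system: CHO-K1 APJ beta-arrestin complementation cell line | Compound: Single test compound dose, 20 µM final, 1% DMSO | Incubation: Compound 90 min 25 °C, reagent 1 h | Measured by: beta-gal luminescence | Read-out basis: APJ–arrestin association signal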
# EBI2 block: EBI2 receptor antagonists, beta-arrestin recruitment, primary screen, cell-based, luminescence, 7a,25-OHC stimulation, uHTS | G-protein coupled receptor 183 (Homo sapiens), P32249 | 7a,25-OHC stimulated | inhibition, % at 5 µM | 0.81% of 360,000 active; in the data active means inhibition above about 38%;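 further: enzyme fragment complementation signal reports receptor beta-arrestin coupling in cells; 0% = agonist plus DMSO wells and 100% = wells without agonist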
# Target sequence (P32249 whole entry, looked up, the tested form may be a part): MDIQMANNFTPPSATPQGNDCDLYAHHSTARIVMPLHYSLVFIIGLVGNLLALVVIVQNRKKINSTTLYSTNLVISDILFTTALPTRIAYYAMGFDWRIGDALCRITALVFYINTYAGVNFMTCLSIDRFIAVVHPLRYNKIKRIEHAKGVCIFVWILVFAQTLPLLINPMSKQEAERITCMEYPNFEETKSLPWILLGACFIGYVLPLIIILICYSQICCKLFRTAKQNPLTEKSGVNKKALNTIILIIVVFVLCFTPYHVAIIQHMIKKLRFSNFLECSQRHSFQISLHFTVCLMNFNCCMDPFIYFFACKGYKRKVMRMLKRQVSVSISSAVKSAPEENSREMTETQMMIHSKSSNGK
# APJ antag: antagonists of human apelin receptor APJ, primary screen, CHO-K1 cells, beta-arrestin complementation, luminescence | P35414 | inhibition, % at 20 µM | 0.32% of 330,000 active;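 active means inhibition above about 40% at 20 µM, limit read from the data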;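 further: cells challenged with 10 nM apelin-13 agonist together with compound; plate controls were apelin-13 plus DMSO wells for no effect and DMSO wells lacking apelin-13 for full effect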
# EBI2 conf: EBI2 antagonist hit retest, beta-arrestin, confirmation, cell-based, single concentration, luminescence, 7a,25-OHC stimulation; shares compounds with EBI2 block; 7a,25-OHC antagonism; inhibition, % at 5 µM; 29% of 2,400 active;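 active means inhibition of at least 50%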
# EBI2 ag: EBI2 agonist activity of antagonist hits, confirmation, counter-screen for EBI2 antagonist project, cell-based, single concentration, agonist mode, luminescence; shares compounds with EBI2 block; EBI2-expressing cells, 60 min; 0% vehicle, 100% 7α,25-dihydroxycholesterol control; activation, % at 5 µM; 2,400 tested, under 10 active; AID 652000, 2013;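 active means activation of at least 50%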
# bGal counter: E. coli beta-galactosidase enzyme inhibition, confirmation, counter-screen for EBI2 antagonist project, biochemical, luminescence, single concentration; shares compounds with EBI2 block; purified beta-galactosidase, luminescent Galacton Star, 15 min; inhibition, % at 5 µM; 1% of 2,400 active;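 active means replicate-average signal at least 3 plate SD below neutral wells, shown as high inhibition, flagging enzyme-inhibiting false positives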;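 further: 0% = DMSO wells with enzyme and 100% = wells lacking enzyme; higher means stronger loss of beta-gal luminescence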
# Starred values were filed as active, the others as inactive; . = not tested or not shown. Only some compounds are listed: those with a hit (about 1.5% of all), similar ones and a draw of the others.
SMILES,CXCR6 block,CCR6 antag,APJ agonist,EBI2 block,APJ antag,EBI2 conf,EBI2 ag,bGal counter
O=C(CCC(=O)Nc1cccc(Cl)c1)N/N=C/c1cc([N+](=O)[O-])ccc1O,16,38,-7,-6,27,.,.,.
CSc1cccc(NC(=O)CCc2ccccc2)c1,4,6,-3,1,-12,.,.,.
COc1ccc(CCNC(=O)/C(C#N)=C/c2cccc(OCc3ccccc3)c2)cc1OC,-7,8,-3,53*,-26,25,1,5
O=C(COc1ccc(Cl)cc1)N1CCN(C(=O)c2ccccc2F)CC1,6,7,-3,82*,-6,50,2,6
COc1ccc([C@H]2CC(=O)C=C(c3ccc4ncccc4c3)C2)cc1OC,1,16,-3,47*,6,24,1,3
COc1ccc(CNC(=O)C2CCN(S(=O)(=O)N3CCC(C)CC3)CC2)c(OC)c1,0,.,.,7,.,.,.,.
Cc1ccc(NC(=O)C2=CCN(S(=O)(=O)c3ccc(F)cc3)CC2)cc1,-4,-6,-2,47*,-10,37,0,0
O=C(CNC(=O)c1ccc(S(=O)(=O)N2CCCC2)cc1)N/N=C/c1ccc(Cl)cc1,-8,1,0,60*,-13,40,1,-1
Cc1nn(C)c(C)c1CCC(=O)NC1CC(C)(C)Cc2c1cnn2-c1ccccc1 (stereo not given),-6,1,-7,2,3,.,.,.
CCOC(=O)C1=C(O)/C(=C/c2cc(OC)c(O)c(OC)c2)SC1=Nc1ccc(OC)cc1,13,21,.,49*,.,49,2,14
c1ccc(Cn2cc(CNc3ccccc3)nn2)cc1,5,2,0,49*,0,41,0,-9
O=C(c1ccccc1)c1sc(Nc2ccc3c(c2)OCO3)nc1-c1ccccc1,13,.,.,50*,.,47,0,9
O=C(CN1CCN(S(=O)(=O)c2cccc(Br)c2)CC1)NCCc1cccs1,-10,12,-4,39*,6,19,0,6
NC(=NCc1ccco1)NC(=O)c1ccc(Cl)cc1,-6,3,-2,6,-34,.,.,.
COc1ccc(Cn2cc(CN3CCc4onc(-c5ccc(Br)cc5)c4C3=O)nn2)cc1,.,.,.,10,.,.,.,.
COc1cccc(N2CCN(C(=O)c3cc4c(s3)-c3ccccc3OC4)CC2)c1,6,0,0,42,9,.,.,.
Cc1ccc(Nc2ccc([N+](=O)[O-])ccc2=O)cc1,0,6,9,35,-9,.,.,.
O=C(OCc1nc2ccsc2c(=O)[nH]1)c1ccccc1,-2,-10,-5,-2,12,.,.,.
CCOC(=O)C1CCN(C(=O)c2cc3c(ccc4ccccc43)o2)CC1,-5,35,-5,78*,13,64*,-1,-11
O=C(Nc1cccc(S(=O)(=O)N2CCCC2)c1)[C@H]1C[C@H](O)[C@@H](CO)O1,5,.,.,-5,.,.,.,.
CCOC(=O)c1ccc(NC(=O)c2ncn3c2C(=O)N[C@H](C)C3)cc1,-2,.,.,-11,.,.,.,.
COc1cc(OC)cc(C(=O)NNC(=O)CCNS(=O)(=O)c2ccc(Br)cc2)c1,2,12,1,-6,-12,.,.,.
COc1ccccc1CN(CC(=O)NCc1ccco1)C(=O)CNS(=O)(=O)c1ccc(C)cc1,-4,11,0,-5,7,.,.,.
Oc1cccc(/C=N/Nc2cc(N3CCCC3)nc(N3CCCC3)n2)c1,-2,-2,-4,39,17,.,.,.
COc1cc2ccccc2cc1C(=O)N1CCN(C(C)=O)CC1,5,5,-4,66*,9,52*,0,-13
SMILES,CXCR6 block,CCR6 antag,APJ agonist,EBI2 block,APJ antag,EBI2 conf,EBI2 ag,bGal counter
COc1ccc([C@H]2[C@H](C(=O)C(C)(C)C)N3N=Cc4ccccc4C3[C@]23N=C(c2ccccc2)OC3=O)cc1 (stereo not given in full),3,21,-1,-1,7,.,.,.
COc1ccc(OCCC(=O)Nc2ccccc2)cc1,0,8,0,0,-6,.,.,.
C=CCN1C(=O)NC(c2ccc(OC)cc2)(C(F)(F)F)S/C1=C(\C#N)c1nnc(N2CCOCC2)n1-c1ccccc1 (stereo not given),-2,-3,-4,68*,-7,69*,0,6
NNC(=O)c1cc(-c2cccs2)nc2ccccc12,-28,-17,1,-9,-5,.,.,.
CCOC(=O)[C@]12CCC=C1N(Cc1ccccc1)C(=O)[C@H](CC(=O)NCc1cccc(C(F)(F)F)c1)C2,7,.,.,8,.,.,.,.
Cc1ccccc1N=Nc1ccc(O)c2ncccc12,14,48,.,8,.,.,.,.
COc1cccc(NC(=O)Cn2c3ccc(OC)cc3c3nc4n(c(=O)c32)CCS4)c1,9,6,3,57*,-9,20,-1,-7
CC(C)(C)C1CCC(=O)N(CCOc2ccccc2)CC1 (stereo not given),-1,0,2,52*,6,17,0,-15
CCCC(=O)Nc1ccc(C(=O)/C=C/c2ccc(SC)cc2)cc1,-4,4,0,44*,3,38,0,6
COc1ccc(/C=C/C(=O)N2CCN(c3ccccn3)CC2)cc1,-3,5,-1,93*,12,76*,-2,-8
COc1ccccc1N1CCN(C(=O)c2cc3ccccc3[nH]2)CC1,-11,5,3,73*,5,55*,2,5
Nc1ccc(C(=O)C(=O)c2ccc(N)cc2)cc1,2,11,-3,1,4,.,.,.
CN(C)C1CN(Cc2cn(Cc3ccc(F)cc3)nn2)S(=O)(=O)C1 (stereo not given),-3,.,.,-5,.,.,.,.
O=C(NC1CCSC1=O)c1ccc(Oc2ccc(F)cc2)nc1 (stereo not given),3,2,0,16,3,.,.,.
COC(=O)c1c(-c2ccsc2)sc2ccc(-c3cc(OC)c(OC)c(OC)c3)cc12,3,18,-2,55*,2,6,-1,-7
OC(c1ccco1)c1nc(-c2cccs2)cs1 (stereo not given),-5,.,.,0,.,.,.,.
COc1ccc(NC(=O)CSc2nnc3n2CCCCC3)cc1S(=O)(=O)N(C)C,-2,.,.,-4,.,.,.,.
